Experiments:
BT-549 = assay: Antitumor activity against human BT549 cells after 72 hrs by MTT assay; type: functional, cell-based; settings: BT-549, 72 h
Summary of the method: (§1)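 Cells seeded in 96-well plates; compounds added 24 h after seeding and left on for 72 h. Viable cells read spectrophotometrically after MTS tetrazolium staining, with dye conversion taken as proportional to live cells. IC50 for each cell line derived from dose–response curves.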

DU-4475 = assay: Antitumor activity against human DU4475 cells after 72 hrs by MTT assay; type: functional, cell-based; settings: DU-4475, 72 h
MDA-MB-468 = assay: Antitumor activity against human MDA-MB-468 cells after 72 hrs by MTT assay; type: functional, cell-based; settings: MDA-MB-468, 72 h; summary of the method: as §1
MDA-MB-231 = assay: Antitumor activity against human MDA-MB-231 cells after 72 hrs by MTT assay; type: functional, cell-based; settings: MDA-MB-231, 72 h; summary of the method: as §1
HCT-116 = assay: Antitumor activity against human HCT116 cells after 72 hrs by MTT assay; type: functional, cell-based; settings: HCT-116, 72 h; summary of the method: as §1
NCI-H446 = assay: Antitumor activity against human NCI-H446 cells after 72 hrs by MTT assay; type: functional, cell-based; settings: NCI-H446, 72 h; summary of the method: as §1
SHP77 = assay: Antitumor activity against human SHP77 cells after 72 hrs by MTT assay; type: functional, cell-based; settings: SHP77, 72 h; summary of the method: as §1
PC-3 = assay: Antitumor activity against human PC3 cells after 72 hrs by MTT assay; type: functional, cell-based; settings: PC-3, 72 h; summary of the method: as §1
[1] = Antitumor activity against human LNCaP-FGC cells after 72 hrs by MTT assay; type: functional, cell-based; settings: LNCaP-Clone-FGC; summary of the method: as §1
DU-145 = assay: Antitumor activity against human Du145 cells after 72 hrs by MTT assay; type: functional, cell-based; settings: DU-145, 72 h; summary of the method: as §1
[2] = Antitumor activity against human A2780/DDP-S cells after 72 hrs by MTT assay; type: functional, cell-based; settings: A2780, 72 h; summary of the method: as §1
CCRF-CEM = assay: Antitumor activity against human CCRF-CEM cells after 72 hrs by MTT assay; type: functional, cell-based; summary of the method: as §1
Rotifers = assay: Toxicity against Rotifers assessed as feeding at 10 ppm after 45 mins by injestion toxicity assay; type: organism-based; settings: rotifera, in vivo, 0.75 h
Lindra thalassiae [3] = assay: Antifungal activity against Lindra thalassiae ATCC 56663 after 6 days; type: functional, organism-based; settings: Lindriella thalassiae, ATCC 56663, 144 h
Summary of the method: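 Growth inhibition of marine fungal pathogen Lindra thalassiae ATCC 56663. IC50 derived from dose–response curves.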

Lindra thalassiae [4] = assay: Antifungal activity against Lindra thalassiae ATCC 56663 at 0.67 mg/mL after 6 days; type: functional, Lindriella thalassiae

Structure (SMILES)	IC50 (BT-549)	IC50 (DU-4475)	IC50 (MDA-MB-468)	IC50 (MDA-MB-231)	IC50 (HCT-116)	IC50 (NCI-H446)	IC50 (SHP77)	IC50 (PC-3)	IC50 [1]	IC50 (DU-145)	IC50 [2]	IC50 (CCRF-CEM)	Activity (Rotifers)	IC50 (Lindra thalassiae [3])	Activity (Lindra thalassiae [4])
CC(C)CC(=O)C[C@@H](C)[C@H]1CC[C@@]2(C)[C@@H]3CC[C@H]4[C@](C)(COS(=O)(=O)[O-])[C@@H](OS(=O)(=O)[O-])CC[C@@]45C[C@@]35CC[C@]12C.[Na+].[Na+]	31 µM	31 µM	31 µM	31 µM	31 µM	31 µM	31 µM	31 µM	31 µM	31 µM	31 µM	31 µM	9%		
CC(C)C[C@H](O)C[C@@H](C)[C@H]1CC[C@@]2(C)[C@@H]3CC[C@H]4[C@](C)(COS(=O)(=O)[O-])[C@@H](OS(=O)(=O)[O-])CC[C@@]45C[C@@]35CC[C@]12C.[Na+].[Na+]	31 µM	31 µM	31 µM	31 µM	31 µM	31 µM	31 µM	31 µM	31 µM	31 µM	31 µM	31 µM	9%	26 µM	670 µg/mL
CC(C)CC(=O)C[C@@H](C)[C@H]1CC[C@@]2(C)C3=C(CC[C@]12C)[C@@]1(C)CC[C@H](OS(=O)(=O)[O-])[C@@](C)(COS(=O)(=O)[O-])[C@@H]1CC3.[Na+].[Na+]	31 µM	31 µM	31 µM	31 µM	31 µM	31 µM	31 µM	31 µM	31 µM	31 µM	31 µM	31 µM	9%		
CC(C)C[C@H](O)C[C@@H](C)[C@H]1CC[C@@]2(C)[C@@H]3CC[C@H]4[C@](C)(COS(=O)(=O)O)[C@@H](O)CC[C@@]45C[C@@]35CC[C@]12C														55 µM	
CC(C)=CC(=O)C[C@@H](C)[C@H]1CC[C@@]2(C)[C@@H]3CC[C@H]4[C@](C)(CO)[C@@H](OS(=O)(=O)[O-])CC[C@@]45C[C@@]35CC[C@]12C.[Na+]	6 µM	6 µM	6 µM	6 µM	6 µM	6 µM	6 µM	6 µM	6 µM	6 µM	6 µM	6 µM	9%		
CC(C)=CC(=O)C[C@@H](C)[C@H]1CC[C@@]2(C)[C@@H]3CC[C@H]4[C@](C)(COS(=O)(=O)[O-])[C@@H](OS(=O)(=O)[O-])CC[C@@]45C[C@@]35CC[C@]12C.[Na+].[Na+]	31 µM	31 µM	31 µM	31 µM	31 µM	31 µM	31 µM	31 µM	31 µM	31 µM	31 µM	31 µM	9%		
CC(C)=CC(=O)C[C@@H](C)[C@H]1CC[C@@]2(C)[C@@H]3CC[C@H]4[C@](C)(CO)[C@@H](O)CC[C@@]45C[C@@]35CC[C@]12C	6 µM	6 µM	6 µM	6 µM	6 µM	6 µM	6 µM	6 µM	6 µM	6 µM	6 µM	6 µM	9%		
CC(C)=CC(=O)C[C@@H](C)[C@H]1CC[C@@]2(C)[C@@H]3CC[C@H]4[C@](C)(COS(=O)(=O)[O-])[C@@H](O)CC[C@@]45C[C@@]35CC[C@]12C.[Na+]	6 µM	6 µM	6 µM	6 µM	6 µM	6 µM	6 µM	6 µM	6 µM	6 µM	6 µM	6 µM	9%		
CC(C)C[C@H](O)C[C@@H](C)[C@H]1CC[C@@]2(C)[C@@H]3CC[C@H]4[C@](C)(CO)[C@@H](OS(=O)(=O)O)CC[C@@]45C[C@@]35CC[C@]12C														30 µM	
